Data on one compound can be found in ChEMBL document CHEMBL4038333, “Nonacidic Farnesoid X Receptor Modulators” (J Med Chem, 2017).

SMILES strings stand for the structures. Calls of active or inactive are those of the source.

A short description of series [1]: Half life in human HepG2 cells by HPLC analysis. It is filed as ADME, cell-based.
Series [2] deals with Oxysterols receptor LXR-beta (Homo sapiens) (UniProt P55055). Description: Antagonist activity at GAL4-tagged human LXRbeta ligand binding domain expressed in HEK293T cells at 1 uM after 12 to 14 hrs by dual-glo luciferase reporter gene assay. It is filed as cell-based. The settings on record: HEK-293T. The essentials: (§1)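 Run as a selectivity screen against each listed receptor (14 nuclear receptors plus TGR5), in both agonist and antagonist modes. Test concentration was 1 µM, with n = 3.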

Series [3] deals with Retinoic acid receptor RXR-beta (Homo sapiens) (UniProt P28702). Description: Antagonist activity at GAL4-tagged human RXRbeta isoform 1 ligand binding domain (294 to 533 residues) expressed in HEK293T cells at 1 uM after 12 to 14 hrs by dual-glo luciferase reporter gene assay. The settings on record: HEK-293T. It is filed as cell-based. An outline of the steps: as §1
In another series the test system is HepG2. Description: Cytotoxicity against human HepG2 cells up to 100 uM after 48 hrs by WST-1 assay. It is filed as cell-based. The note with it: hepg2, 48 h.
The target in series [4] is Peroxisome proliferator-activated receptor alpha (Homo sapiens) (UniProt Q07869). Description: Antagonist activity at GAL4-tagged human PPARalpha ligand binding domain expressed in HEK293T cells at 1 uM after 12 to 14 hrs by dual-glo luciferase reporter gene assay. It is filed as cell-based. The settings on record: HEK-293T. An outline of the steps:
as §1
A general note: A reporter such as luciferase makes a cellular process visible.

The target in series [5] is T1, Bile acid receptor (Homo sapiens) (UniProt Q96RI1).
T1 sequence (whole entry): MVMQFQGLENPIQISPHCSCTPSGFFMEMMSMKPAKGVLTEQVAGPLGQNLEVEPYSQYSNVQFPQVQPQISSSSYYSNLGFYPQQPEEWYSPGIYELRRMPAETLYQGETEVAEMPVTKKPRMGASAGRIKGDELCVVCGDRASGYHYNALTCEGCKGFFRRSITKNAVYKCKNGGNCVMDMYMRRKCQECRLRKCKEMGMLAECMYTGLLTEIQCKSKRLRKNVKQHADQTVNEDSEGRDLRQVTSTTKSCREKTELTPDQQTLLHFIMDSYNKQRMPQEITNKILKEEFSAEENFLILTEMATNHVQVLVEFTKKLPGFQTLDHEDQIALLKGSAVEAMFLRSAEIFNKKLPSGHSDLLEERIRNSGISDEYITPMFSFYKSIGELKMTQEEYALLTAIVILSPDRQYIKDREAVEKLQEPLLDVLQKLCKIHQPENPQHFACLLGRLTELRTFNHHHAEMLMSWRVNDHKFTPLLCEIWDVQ
Description: Modulation of FXR in human HepG2 cells assessed as induction of BSEP mRNA expression at 10 nM by qRT-PCR analysis. It is filed as cell-based. The essentials:
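HepG2 hepatocarcinoma cells were incubated with the compound at 10 nM. FXR target-gene mRNA was quantified by qRT-PCR (n = 3), with significance at p < 0.05, 0.01 and 0.001.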
(Real-time PCR tracks product formation cycle by cycle.)

For another series, the target named is T2, Bile acid receptor (Homo sapiens, UniProt Q96RI1).
T2 sequence (Q96RI1 whole entry): T1 sequence (whole entry)
Description: Binding affinity to FXR (unknown origin) ligand binding domain by ITC assay. (In general: In ITC the heat of successive injections is recorded.)

For series [6], the target named is G-protein coupled bile acid receptor 1 (Homo sapiens) (UniProt Q8TDU6). Description: Agonist activity at TGR5 (unknown origin) expressed in HEK293T cells at 1 uM after 12 to 14 hrs by dual-glo luciferase reporter gene assay. It is filed as cell-based. The essentials: as §1
Series [7] has as its target Retinoic acid receptor RXR-gamma (Homo sapiens) (UniProt P48443). Description: Antagonist activity at GAL4-tagged human RXRgamma ligand binding domain (229 to 463 residues) expressed in HEK293T cells at 1 uM after 12 to 14 hrs by dual-glo luciferase reporter gene assay. It is filed as cell-based. The settings on record: HEK-293T. An outline of the steps:
as §1

Another series has as its system HeLa. Description: Selectivity ratio for human FXR expressed in human HeLa cells co-expressing BSEP over GAL4-tagged human PPARdelta ligand binding domain expressed in HEK293T cells. It is filed as cell-based.
The nature of series [8]: Metabolic stability in human HepG2 cells assessed as compound remaining after 24 hrs by HPLC analysis. It is filed as ADME, cell-based. The note with it: read-out: Stability.
The target in series [9] is Peroxisome proliferator-activated receptor alpha (Homo sapiens) (UniProt Q07869). Description: Transactivation of GAL4-tagged human PPARalpha ligand binding domain expressed in HEK293T cells at 1 uM after 12 to 14 hrs by dual-glo luciferase reporter gene assay. It is filed as cell-based. The note with it: HEK-293T. The essentials:
as §1

Chain of Peroxisome proliferator-activated receptor alpha (Homo sapiens) (Q07869 whole entry, the tested form may be a part): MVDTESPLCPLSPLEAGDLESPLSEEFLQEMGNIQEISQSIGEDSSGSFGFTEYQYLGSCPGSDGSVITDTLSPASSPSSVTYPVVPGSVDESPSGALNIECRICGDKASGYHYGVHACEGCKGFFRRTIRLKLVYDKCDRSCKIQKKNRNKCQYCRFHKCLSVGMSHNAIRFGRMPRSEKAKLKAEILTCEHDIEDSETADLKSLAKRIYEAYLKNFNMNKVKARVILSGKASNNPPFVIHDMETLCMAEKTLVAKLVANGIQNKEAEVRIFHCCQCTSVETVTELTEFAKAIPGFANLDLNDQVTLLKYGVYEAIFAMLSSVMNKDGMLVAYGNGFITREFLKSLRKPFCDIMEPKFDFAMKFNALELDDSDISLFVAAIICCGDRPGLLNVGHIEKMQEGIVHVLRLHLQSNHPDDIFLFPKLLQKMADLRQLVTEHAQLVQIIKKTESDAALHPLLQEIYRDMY
Chain of G-protein coupled bile acid receptor 1 (Homo sapiens) (Q8TDU6 whole entry, the tested form may be a part): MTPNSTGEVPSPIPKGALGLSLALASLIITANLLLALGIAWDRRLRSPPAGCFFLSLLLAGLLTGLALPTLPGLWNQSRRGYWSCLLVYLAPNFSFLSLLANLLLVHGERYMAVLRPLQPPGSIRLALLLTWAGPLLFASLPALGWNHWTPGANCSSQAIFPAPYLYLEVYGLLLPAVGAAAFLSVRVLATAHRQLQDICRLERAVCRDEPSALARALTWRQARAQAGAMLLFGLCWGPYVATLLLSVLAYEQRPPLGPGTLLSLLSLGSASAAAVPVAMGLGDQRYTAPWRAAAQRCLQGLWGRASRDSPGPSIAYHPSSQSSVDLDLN
Chain of Retinoic acid receptor RXR-gamma (Homo sapiens) (P48443 whole entry, the tested form may be a part): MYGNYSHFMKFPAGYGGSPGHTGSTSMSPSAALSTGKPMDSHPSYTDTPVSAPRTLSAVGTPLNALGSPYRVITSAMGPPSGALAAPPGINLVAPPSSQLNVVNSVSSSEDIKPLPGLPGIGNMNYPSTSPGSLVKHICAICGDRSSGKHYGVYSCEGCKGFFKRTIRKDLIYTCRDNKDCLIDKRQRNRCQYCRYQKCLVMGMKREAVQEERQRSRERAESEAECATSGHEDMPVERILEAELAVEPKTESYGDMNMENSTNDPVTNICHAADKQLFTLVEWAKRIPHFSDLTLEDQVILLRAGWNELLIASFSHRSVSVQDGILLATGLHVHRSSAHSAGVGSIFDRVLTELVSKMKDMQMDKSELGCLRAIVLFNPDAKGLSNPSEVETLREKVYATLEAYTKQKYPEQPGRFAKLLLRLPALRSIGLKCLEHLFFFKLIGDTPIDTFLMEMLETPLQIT
Chain of Oxysterols receptor LXR-beta (Homo sapiens) (P55055 whole entry, the tested form may be a part): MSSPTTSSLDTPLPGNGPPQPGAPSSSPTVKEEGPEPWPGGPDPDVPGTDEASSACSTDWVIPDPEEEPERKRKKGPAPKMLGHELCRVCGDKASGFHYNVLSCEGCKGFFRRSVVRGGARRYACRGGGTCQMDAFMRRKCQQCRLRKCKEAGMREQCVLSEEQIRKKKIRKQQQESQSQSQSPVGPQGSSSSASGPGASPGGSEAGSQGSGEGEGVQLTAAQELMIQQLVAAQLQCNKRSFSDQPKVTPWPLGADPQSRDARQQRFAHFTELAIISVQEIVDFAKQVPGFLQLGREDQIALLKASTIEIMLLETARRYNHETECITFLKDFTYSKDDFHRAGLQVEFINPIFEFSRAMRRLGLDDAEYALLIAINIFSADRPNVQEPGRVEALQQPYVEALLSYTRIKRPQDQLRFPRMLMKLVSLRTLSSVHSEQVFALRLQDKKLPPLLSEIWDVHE
Chain of Retinoic acid receptor RXR-beta (Homo sapiens) (P28702 whole entry, the tested form may be a part, canonical isoform): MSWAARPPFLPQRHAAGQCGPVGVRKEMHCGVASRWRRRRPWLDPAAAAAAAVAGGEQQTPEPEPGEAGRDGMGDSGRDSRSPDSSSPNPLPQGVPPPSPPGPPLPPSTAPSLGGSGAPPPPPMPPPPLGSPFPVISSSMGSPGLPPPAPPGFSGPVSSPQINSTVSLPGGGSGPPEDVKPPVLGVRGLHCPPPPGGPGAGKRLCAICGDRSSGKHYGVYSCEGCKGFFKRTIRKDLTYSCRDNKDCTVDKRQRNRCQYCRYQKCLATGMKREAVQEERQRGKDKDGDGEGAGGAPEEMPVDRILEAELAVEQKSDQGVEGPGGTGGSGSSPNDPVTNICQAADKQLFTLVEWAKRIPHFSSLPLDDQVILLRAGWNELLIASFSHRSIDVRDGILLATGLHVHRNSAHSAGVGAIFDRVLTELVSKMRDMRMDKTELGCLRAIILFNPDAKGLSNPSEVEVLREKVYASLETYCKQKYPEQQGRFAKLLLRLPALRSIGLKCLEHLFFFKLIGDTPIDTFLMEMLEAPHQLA

With `COc1ccc(CNc2c(-c3cc(Cl)ccn3)nc3ccc(Cl)cn23)cc1`, the half-life (usually the time needed for the level to fall by half in the phase considered) in series [1] lay within 1.5 to 2 h. Besides, the inhibition result in series [2], in [3], in series [4] and in [7] was “inactive” throughout. In addition, the Activity entry with HepG2 is given as “Non-Toxic”. The outcome in series [5] was Active. Further, on Bile acid receptor, the equilibrium dissociation constant (Kd) – broadly, the concentration at which binding is half-saturated – is 37 nM. Moreover, the outcome in [6] and in series [9] was inactive. Moreover, the Selectivity ratio in the series on HeLa turned out to be 3000. Besides, the remaining at 24 h in [8] is 12%.
